Only some compounds are listed: those with a hit (about 3.5% of all), similar ones and a draw of the others.
MrgX1 ag: agonists of human MrgX1 receptor | AID 588627 | 310,000 compounds, 0.44% hits | B-score at 10 µM | MrgX1-HEK293 cells, Fluo-4 calcium fluorescence, agonist mode; active compounds read high;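 active = calcium response B-score plate-corrected fluorescence ratio at least 3 library SD, with starting fluorescence B-score inside 5 SD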
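Material: MrgX1-expressing HEK293 cells; input: 15,000 cells per well; doses: test compound given as first of three sequential additions; schedule: overnight plating before 1 h dye loading; technique: Fluo-4 NW calcium-flux fluorescence, kinetic read; evaluation: baseline-normalised fluorescence change ratio, B-scored; control set: plate-wise positive and negative controls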
RGS4 act: RGS4 potentiation or activation | AID 463111 | 310,000 compounds, 0.92% hits | HEK293 M3R/inducible RGS4, carbachol calcium flux Fluo4; active compounds read low | B-score at 10 µM;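 active = B-score of the integrated calcium signal more than 4 SD below the library mean, with starting fluorescence not abnormally high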;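 note: negative B-score means reduced calcium response which marks RGS4 activation or potentiation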
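Also added: carbachol at ECmax as muscarinic agonist stimulus; Assay system: HEK293 cells with stable M3R and inducible RGS4; Timing: overnight RGS4 induction, 30 min dye load 37 °C, 20 min compound RT; Measured by: Fluo4-AM (2 µM) calcium-flux fluorescence, kinetic read.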
MrgX1 allo act: human MrgX1 positive allosteric modulation, primary screen | Q96LB2 | MrgX1-HEK293, Fluo-4 calcium flux, FDSS; active compounds read high | B-score at 10 µM | 310,000 compounds, 0.63% hits;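 active = plate-corrected calcium response at least 3 library SD above typical, normal starting fluorescence, not activating the receptor alone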;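 note: compound read alongside a low EC10 to EC30 dose of BAM8-22 agonist; peak minus trough fluorescence over baseline measured at the second addition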
RGS4 block: inhibitors of human RGS4; HEK293 M3R/RGS4 inducible, Fluo-4 calcium flux; active compounds read high; triggered by carbachol at its EC20; B-score at 10 µM; 310,000 compounds, 0.45% hits; AID 463165;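 active = B-score, a plate-corrected calcium signal, over three deviations above library mean, with baseline fluorescence within five deviations of library mean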;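 note: RGS4 expression induced by doxycycline in cells with stable M3 receptor; B-score is computed from the integrated fluorescence ratio over baseline after carbachol; higher B-score means a larger calcium signal and so more RGS4 inhibition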
Target sequence (P49798 whole entry, looked up): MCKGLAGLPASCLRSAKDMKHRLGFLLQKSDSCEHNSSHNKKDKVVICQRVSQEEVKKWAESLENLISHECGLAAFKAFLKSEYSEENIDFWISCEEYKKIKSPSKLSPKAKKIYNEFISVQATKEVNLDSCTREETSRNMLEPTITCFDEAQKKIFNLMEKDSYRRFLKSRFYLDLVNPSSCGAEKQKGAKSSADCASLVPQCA
MrgX1 antag: blocks BAM8-22 activation of human MrgX1 receptor; AID 588676; Q96LB2; MRGX1-HEK293 calcium flux, Fluo-4, BAM8-22 antagonism; active compounds read low; B-score at 10 µM; 310,000 compounds, 1.3% hits;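 active = calcium-response B-score plate-corrected more than 3 library SD below zero, starting fluorescence within 5 deviations, no agonist response on first addition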;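 note: peak minus trough fluorescence over baseline after final BAM8-22 challenge near maximal dose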
MrgX1 antag conf: reconfirmed antagonist of human MrgX1 receptor signaling; shares compounds with MrgX1 antag; MrgX1-HEK293, BAM8-22 calcium flux, Fluo-4; active compounds read low; remaining BAM8-22 calcium response % of control (active compounds read low), % at 10 µM; 2,300 compounds, 19% hits;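 active = remaining agonist calcium response no higher than 100% minus 3 SD of agonist-only control wells, with starting fluorescence near control levels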;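 note: agonist BAM8-22 given at a near maximal EC90 to ECmax level; peak minus minimum fluorescence divided by baseline after agonist addition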
HEK293 Ca flux: counter-screen for MrgX1 antagonists: effect in parental HEK293 cells; shares compounds with MrgX1 antag; Fluo-4 calcium fluorescence, FDSS; fluorescence ratio F(max-min)/F0 at 10 µM; 4,000 compounds, 2% hits;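 active = duplicate-averaged calcium fluorescence ratio at least three times the standard deviation of buffer wells, a nonspecific response in parental cells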
HEK293 Ca counter: MrgX1 allosteric activator counter-screen hit in parental HEK293 cells; 4,000 compounds, 0.4% hits; parental HEK293 calcium flux, Fluo-4 fluorescence ratio; active compounds read high; fluorescence ratio F(max-min)/F0 at 10 µM; shares compounds with MrgX1 antag;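 active = calcium fluorescence ratio, averaged over duplicates, at least 3 SD of the buffer-well ratio, meaning a nonspecific response in receptor-free cells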;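 note: untransfected parental HEK293 lacking MrgX1 used as counterscreen for MrgX1 allosteric activators; fluorescence change taken during the second addition on a kinetic imager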
HEK293 Ca cntr2: counter-screen for MrgX1 activators: effect in parental HEK293 cells; shares compounds with MrgX1 antag; Fluo-4 calcium fluorescence (FDSS); active compounds read high; fluorescence ratio F(max-min)/F0 at 10 µM; 4,000 compounds, 8.7% hits; AID 624115;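 active = calcium fluorescence ratio at least three times the spread of buffer wells, meaning a non-specific response in parental cells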
A number is an active result; 0 = inactive; - = not tested or not shown.

SMILES | MrgX1 ag | RGS4 act | MrgX1 allo act | RGS4 block | MrgX1 antag | MrgX1 antag conf | HEK293 Ca flux | HEK293 Ca counter | HEK293 Ca cntr2
O=C(NC1CCCN(c2ccc(C(F)(F)F)cn2)C1)c1ccnc(Cl)c1 (configuration not stated) | 0 | 0 | 0 | 0 | -4.91 | 83.6% | 0 | 0 | 0
CC(C)(C)N=C1NC(=NC(C)(C)C)c2ccccc21 | 0 | 0 | 0 | 0 | -5 | 0 | 0 | 0 | 51
Cc1nnc(SCC(=O)N(Cc2ccccc2)C(C)(C)C)[nH]c1=O | 0 | 0 | 0 | 0 | -4.6 | 0 | 0 | 0 | 0
Cc1nc(C)c(-c2nnc(-c3ccccc3Cl)o2)cc1C(=O)NN | 0 | 0 | 0 | 0 | 0 | - | - | - | -
CCCCS(=O)(=O)/C=C\C1C2C=CC(C2)C1S(=O)(=O)CCCC (configuration not stated) | 0 | 0 | 0 | 0 | 0 | - | - | - | -
CCN(C(=O)c1ccc(S(=O)(=O)N2CCC(C)CC2)cc1)C1CCS(=O)(=O)C1 (configuration not stated) | 0 | 0 | 0 | 0 | -4.65 | 0 | 0 | 0 | 0
COc1ccc(S(=O)(=O)N2CCCC(C(=O)NCCN3CCOCC3)C2)cc1C (configuration not stated) | 0 | 0 | 0 | 0 | 0 | - | - | - | -
O=C(NNS(=O)(=O)c1ccc2ccccc2c1)C1CCN(Cc2ccccc2)CC1 | 0 | 0 | 0 | 0 | 0 | - | - | - | -
CCCCC1=NN2CCS(=O)(=O)N=C2S1 | 0 | 0 | 0 | 0 | 0 | - | - | - | -
COc1ccc(C2=CC(c3ccc(C)cc3)n3nnnc3N2)cc1 (configuration not stated) | 0 | 0 | 0 | 0 | 0 | - | - | - | -

From PubChem
